Measured values of several laboratories.
Target: Inhibitor of nuclear factor kappa-B kinase subunit beta (IKBKB, Homo sapiens, UniProt O14920)
Technique: competition with immobilised ligand
Sequence (O14920 1-756, as in one of the studies): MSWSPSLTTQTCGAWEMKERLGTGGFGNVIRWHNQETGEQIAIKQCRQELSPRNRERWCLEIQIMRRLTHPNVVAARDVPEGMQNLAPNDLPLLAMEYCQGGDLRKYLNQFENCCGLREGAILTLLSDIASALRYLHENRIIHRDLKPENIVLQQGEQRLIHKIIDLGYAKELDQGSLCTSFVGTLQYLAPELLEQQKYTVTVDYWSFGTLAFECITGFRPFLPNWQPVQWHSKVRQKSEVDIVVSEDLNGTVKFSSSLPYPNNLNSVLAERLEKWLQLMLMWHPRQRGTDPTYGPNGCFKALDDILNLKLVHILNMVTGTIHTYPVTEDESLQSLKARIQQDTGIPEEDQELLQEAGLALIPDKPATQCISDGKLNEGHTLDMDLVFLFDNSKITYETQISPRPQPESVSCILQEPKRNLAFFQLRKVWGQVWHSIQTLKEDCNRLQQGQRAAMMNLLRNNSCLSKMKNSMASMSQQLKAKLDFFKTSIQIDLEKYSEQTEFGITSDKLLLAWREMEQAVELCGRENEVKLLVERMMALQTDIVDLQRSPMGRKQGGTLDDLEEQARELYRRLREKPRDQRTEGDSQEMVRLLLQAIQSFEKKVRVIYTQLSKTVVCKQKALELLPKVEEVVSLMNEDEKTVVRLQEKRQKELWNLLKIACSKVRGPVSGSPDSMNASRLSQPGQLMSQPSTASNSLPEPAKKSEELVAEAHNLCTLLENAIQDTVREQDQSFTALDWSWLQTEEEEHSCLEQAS

SMILES | test | conditions | remaining binding
F[C@@H]1CCN(c2nccc(-c3cnn4ncccc34)n2)C1 | binding | 1 µM | 100%
O=C(c1ccc(Nc2ncc(Cl)c(-c3cc4ccccc4s3)n2)cc1)N1CCC(N2CCCC2)CC1 | binding | 1 µM | 0.1%
CC(C)(C)c1ccc(-c2nc(CBr)nn2-c2cccc(O)c2)cc1 | cell-free assay | 10 µM | 70%
C[C@@H]1CN(c2ccc3ncc(-c4ccc5[nH]nc(C6CC6)c5c4)n3n2)C[C@H](C)O1 | binding | 0.5 µM | 89%
CN(C)c1ncnc(-c2ccc3nc(Nc4cc(CN5CCN(C(=O)CC(F)(F)F)CC5)ccn4)[nH]c3c2)c1Cl | cell-free assay | 1 µM | 80%
COc1cnc(Nc2cccc(S(N)(=O)=O)c2)nc1N1CCN(c2ccccc2)CC1 | binding | 1 µM | 94%
O=C(c1ccc(Nc2ncc(Cl)c(-c3ccc(Cl)s3)n2)cc1)N1CCC(N2CCCC2)CC1 | binding | 1 µM | 0.6%
CN(C)c1nccc(-c2cnn3ncccc23)n1 | binding | 1 µM | 84%
CNC(=O)[C@@H]1CC[C@@H](n2c(-c3ccc4cnccc4c3)nc3ccc(C(=O)NCc4cccc(C(N)=O)c4)cc32)C1 | binding | 1 µM | 100%
O=C(NCC1CCOCC1)c1n[nH]cc1NC(=O)c1c(F)cccc1F | binding | 1 µM | 92%
CN(C)CC#Cc1ccc(OCCCc2sc(N3CCc4cccc(C(=O)Nc5nc6ccccc6s5)c4C3)nc2C(=O)O)c(F)c1 | cell-free assay | 1 µM | 72%
c1cnn2ncc(-c3ccnc(N4CCC45COC5)n3)c2c1 | binding | 1 µM | 40%
CCN1CCN(Cc2ccc(C(=O)Nc3ccc(C)c(Oc4ccc5c(c4)CC(=O)N5)c3)cc2C(F)(F)F)CC1 | binding | 1 µM | 100%
Cc1c(NC(=O)c2cc(C(N)=O)nc3cc(F)ccc23)c(C(F)(F)F)nn1Cc1ccc(C(C)(C)C)cc1 | cell-free assay | 1 µM | 100%
CN(C)c1nccc(-c2cnc3ncccn23)n1 | binding | 1 µM | 67%
c1cncc(-c2cccc(Nc3nccc(NC4CCCCC4)n3)c2)c1 | binding | 10 µM | 89%
CC(=O)N1CCC(c2ccc(C(=O)NC3=NCCN3)cc2C(F)(F)F)CC1 | cell-free assay | 1 µM | 85%
N[C@H]1CCN(c2nccc(-c3cnn4ncccc34)n2)C1 | binding | 1 µM | 91%
CSc1cccnc1N1CCN(Cc2nc3ccccc3[nH]2)CC1 | cell-free assay | 1 µM | 86%
Cc1cnc(Nc2ccc(C(=O)N3CCC(N4CCCC4)CC3)cc2)nc1-c1cc2ccccc2s1 | binding | 1 µM | 0%
CCCOc1ccc([C@H]2[C@H](C(=O)O)[C@@H](c3ccc4c(c3)OCO4)CN2CC(=O)Nc2c(CC)cccc2CC)cc1 | cell-free assay | 1 µM | 77%
CN(C)c1ncc(F)c(-c2cnn3ncccc23)n1 | binding | 1 µM | 80%
CNCc1ccccc1-c1csc([C@H](C)Nc2nc(C)nc3cc(OC)c(OC)cc23)c1 | cell-free assay | 1 µM | 83%
Nc1ncc2c(n1)-c1c([nH]c3ccc(C#CC4CC4)cc13)CCCC2 | binding | 1 µM | 100%
C[C@@H]1CCN(c2nccc(-c3cnn4ncccc34)n2)C1 | binding | 1 µM | 77%
CCCCN(CCCC)C(=O)CN1C[C@H](c2cc(OC)c3c(c2)OCO3)[C@@H](C(=O)O)[C@@H]1CC(C)(C)CCC | cell-free assay | 1 µM | 81.5%
